Measurements collected from several papers.
Each line is one published result; the experiments were not run side by side.
Target: TGF-beta receptor type-1 (TGFBR1, Homo sapiens, UniProt P36897)
One construct used (P36897 1-503): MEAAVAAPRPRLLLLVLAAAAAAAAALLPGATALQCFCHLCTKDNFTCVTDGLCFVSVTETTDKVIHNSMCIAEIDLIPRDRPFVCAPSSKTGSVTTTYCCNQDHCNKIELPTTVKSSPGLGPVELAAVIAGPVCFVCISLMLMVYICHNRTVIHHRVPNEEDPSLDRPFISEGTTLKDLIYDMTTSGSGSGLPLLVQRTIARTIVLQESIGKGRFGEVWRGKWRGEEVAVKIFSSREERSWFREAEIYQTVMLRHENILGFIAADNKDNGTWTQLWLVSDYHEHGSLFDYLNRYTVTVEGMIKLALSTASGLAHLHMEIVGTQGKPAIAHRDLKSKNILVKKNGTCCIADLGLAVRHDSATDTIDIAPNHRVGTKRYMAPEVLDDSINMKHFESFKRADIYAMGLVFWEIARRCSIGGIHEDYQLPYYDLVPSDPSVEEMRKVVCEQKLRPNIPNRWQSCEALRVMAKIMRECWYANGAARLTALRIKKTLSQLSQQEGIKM

SMILES | test | setting | measurement | result
CN(C)C(=O)Cn1cc(-c2nc(C3(c4ccc(-c5cnc(N)nc5)cc4)CC3)no2)cn1 | cell-free assay, competition with immobilised ligand | 1 µM | remaining binding | 97%
O=C(Nc1cnn(-c2csc(C(=O)NC3COC3)c2)c1)Nc1c(F)cccc1Cl | enzyme activity, inhibitor | 5 µM | remaining activity | 97.4%
CSc1cccnc1N1CCN(Cc2nc3ccccc3[nH]2)CC1 | cell-free assay, competition with immobilised ligand | 1 µM | remaining binding | 100%
Cc1cc(NC(=O)c2cccc3cc(-c4cccc5[nH]nc(N)c45)ccc23)ccc1F | enzyme activity, inhibitor | 0.1 µM | activity vs control | 120%
Cc1ccc(NC(=O)c2ccc(C)c(C(F)(F)F)c2)cc1C#Cc1nn(C2CCC(O)CC2)c2ncnc(N)c12 (stereo not shown) | cell-free assay | 10 µM | remaining signal | 105%
Cc1ccc(C(=O)Nc2ccc(CN3CCN(C)CC3)c(C(F)(F)F)c2)cc1C#Cc1cnc2cccnn12 | cell-free assay | 23.5 nM | remaining signal | 98%
O=C(O)c1cc(-c2ccc(C3CCNCC3)cc2)c2ccc(-c3ccc(C(F)(F)F)cc3)cc2c1 | cell-free assay, competition with immobilised ligand | 1 µM | remaining binding | 81%
COc1cc2ncnc(Nc3ccc(F)c(Cl)c3)c2cc1OCCCN1CCOCC1 | cell-free assay | 0.5 µM | remaining signal | 99.6%
CCN(CC)c1ccc(C2=NNC(=O)CC2C)cc1[N+](=O)[O-] (stereo not shown) | enzyme activity, inhibitor | 10 µM | remaining activity | 89%
N#CCCc1ccc2c(c1)-c1[nH]c3ccc([N+](=O)[O-])cc3c1CC(=O)N2 | cell-free assay | 0.5 µM | remaining signal | 103%
CC(=O)C1=C(C)N(c2cccc(C(F)(F)F)c2)C(=O)N[C@@H]1c1ccc(C#N)nc1 | cell-free assay, competition with immobilised ligand | 1 µM | remaining binding | 99.2%
Cc1cnc(NC2CCOCC2)nc1-n1cnc(C(=O)NC(CN)c2cc(F)cc(Cl)c2)c1 (stereo not shown) | enzyme activity, inhibitor, radiometric | 1 µM | remaining activity | 98%
Cc1ccc(NC(=O)c2ccc(CN3CCN(C)CC3)cc2)cc1Nc1nc(-c2cccnc2)cs1 | cell-free assay | 0.5 µM | remaining signal | 98.5%
Cc1cc(-n2nc(Cc3cc(F)cc(C(F)(F)F)c3)nc2C)ccc1C(N)=O | cell-free assay, competition with immobilised ligand | 1 µM | remaining binding | 94%
Fc1ccc(-c2c(-c3ccncc3)ncn2-c2ccc3ccccc3c2)cc1 | cell-free assay, TR-FRET | 1 µM | inhibition | 21%
COc1cc(/C=C/C(=O)CC(=O)/C=C/c2ccc(O)c(OC)c2)ccc1O | enzyme activity, inhibitor | 1 µM | activity vs control | 82%
CS(=O)(=O)Nc1cccc(-c2csc(NC(=O)CSc3nc4nccnc4c(=O)n3CCc3ccccc3)n2)c1 | enzyme activity, inhibitor | 10 µM | inhibition | 5%
CC(C)(C)c1nc(-c2cccc(NS(=O)(=O)c3c(F)cccc3F)c2F)c(-c2ccnc(N)n2)s1 | enzyme activity, inhibitor, radiometric | 1 µM | remaining activity | 22%
CO[C@H]1CC[C@H](CNc2ccc(S(=O)(=O)NC(=O)c3ccc(N4CCN(CC5=C(c6ccc(Cl)cc6)CC(C)(C)CC5)CC4)cc3Oc3cnc4[nH]ccc4c3)cc2[N+](=O)[O-])CC1 | cell-free assay, competition with immobilised ligand | 1 µM | remaining binding | 84%
CCOc1cc(-c2nncn2C)ccc1Nc1ncc2cc(C)nc(NCC(C)(C)C)c2n1 | cell-free assay, TR-FRET | 1 µM | inhibition | ≤ 15%
C[S+]([O-])c1ccc(-c2nc(-c3ccncc3)c(-c3ccc(F)cc3)[nH]2)cc1 (stereo not shown) | cell-free assay | 0.5 µM | remaining signal | 101%
COc1cccc(F)c1Cn1cnc(-c2ccc(F)cc2)c1-c1ccncc1 | cell-free assay, TR-FRET | 1 µM | inhibition | 20%
Cc1cccc(-c2[nH]c(C(C)(C)C)nc2-c2ccc3c(c2)OCO3)n1 | cell-free assay | 0.5 µM | remaining signal | 35.8%
CCCOc1ccc([C@@H]2[C@@H](C(=O)O)[C@H](c3ccc4c(c3)OCO4)CN2CC(=O)Nc2c(CC)cccc2CC)cc1 | cell-free assay, competition with immobilised ligand | 1 µM | remaining binding | 64%
Fc1ccc(-c2c(-c3ccncc3)ncn2-c2ccccc2)cc1 | cell-free assay, TR-FRET | 1 µM | inhibition | 21%
CCCCN(CCCC)C(=O)CN1C[C@H](c2cc(OC)c3c(c2)OCO3)[C@@H](C(=O)O)[C@@H]1CC(C)(C)CCC | cell-free assay, competition with immobilised ligand | 1 µM | remaining binding | 98.6%
Fc1ccc(-c2c(-c3ccncc3)ncn2-c2ccc(-c3ccccc3)cc2)cc1 | cell-free assay, TR-FRET | 1 µM | inhibition | 21%
COc1cc(-c2cc(-c3ccc(N4CCNCC4)cc3)cnc2C)cc(OC)c1OC | enzyme activity, inhibitor | 0.1 µM | inhibition | 3%
